The data set can be described thus: Toxicity liver stage against HepG2, at 10uM. Format: cell-based. Further details: test concentration 10 uM, cell line HepG2-A16-CD81EGFP. The settings on record: human, HepG2-A16-CD81EGFP cells; read-out: INHIBITION
The procedure, abridged:
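Uninfected HepG2-A16-CD81EGFP cells, 3 × 10^3 per well, 1536-well, plated on prespotted compound at 10 μM final, parasite-free screening media added to match infected plates; puromycin 10 μM positive, DMSO 0.5% negative; run in parallel with 48 h PbLuc assay at 37 °C, 5% CO2; viability by CellTiter-Glo luminescence, normalized to controls.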

The results in this text go back to ChEMBL document CHEMBL4513216, “Probing the Open Global Health Chemical Diversity Library for Multistage-Active Starting Points for Next-Generation Antimalarials” (ACS Infect Dis, 2020).

As to `COc1ccc(CN(C)CC(O)COCc2ccccc2Cl)c(OC)c1` (stereo not given), the cytotoxicity at 10 µM came out at 18.8%.

Regarding `CN(C)S(=O)(=O)N1CCCC1C(=O)N1CCSCC1` (stereo not given), the cytotoxicity at 10 µM worked out at 6.67%.

Take `CC(C)n1cnnc1SCCN(C)c1ccccc1`: the cytotoxicity at 10 µM stood at 2.96%.

For `CCc1cc(N2CCCC(c3noc(CC)n3)C2)ncn1` (stereo not given), the cytotoxicity at 10 µM worked out at 9.74%.

`CN(CC(=O)N(C)C1CC1)C1CCN(c2ccc(Cl)cc2)CC1`: the cytotoxicity at 10 µM stood at 0.153%.

For `Cc1nn(C2CCCC2)c2c1C(c1ccc3c(c1)OCO3)SCC(=O)N2` (stereo not given), the cytotoxicity at 10 µM was -1.52%.

As to `Cc1ccc(C(=O)N2CCc3ncnc(C)c3CC2)cc1F`, the cytotoxicity at 10 µM was found to be 11.5%.

In the case of `CC(C)(C)c1ncc(C(=O)NCc2ccccc2CN2CCCC2)s1`, the cytotoxicity at 10 µM is -8.98%.

Turning to `CN1CCN(C2CCN(CCOc3ccc(C#N)cc3)CC2)C1=O`, the cytotoxicity at 10 µM is -1.03%.

As for `O=C(Cc1ccsc1)N1CCC(c2ccncc2)CC1`, the cytotoxicity at 10 µM stood at 8.89%.

As to `Cc1cnn(CC2CCCCN2CC(=O)NCc2ccccn2)c1` (stereo not given), the cytotoxicity at 10 µM is -6.16%.

Take `O=c1[nH][nH]c2cn(-c3ccccc3)c(=O)n12`: the cytotoxicity at 10 µM amounted to 4.6%.

As for `O=C(COc1ccc2c(c1)CCCC2=O)NCc1ccco1`, the cytotoxicity at 10 µM worked out at 3.39%.

For `CC(C)(C)c1nc(CNC(=O)N2CCc3ccccc3C2CO)no1` (stereo not given), the cytotoxicity at 10 µM was 6.56%.

For the compound `O=C(NCC1(CO)CC1)c1nnn(-c2ccc(F)cc2)c1C1CC1`, the cytotoxicity at 10 µM is -1.06%.

For `CCc1cnc(N)nc1NCCCN1CCCCC1CO` (stereo not given), the cytotoxicity at 10 µM was -0.0414%.

For `O=C(O)c1c(-c2cccnc2)ncc2c1CCN(CC1CCOC1)C2` (stereo not given), the cytotoxicity at 10 µM is -2.55%.

On to `CN1CCN(C[C@@H]2CN(C(=O)CC3CCCCC3)C[C@@H]2CO)CC1`, for which the cytotoxicity at 10 µM is -8.76%.

Turning to `O=C(NC1CCCc2nc(N3CCCCC3)ncc21)C1CCCC1` (stereo not given), the cytotoxicity at 10 µM is -2.05%.

As for `C[C@@H]1CN(C(=O)Cc2ccsc2)C[C@]12CCN(CCN(C)C)C2=O`, the cytotoxicity at 10 µM was -1.1%.

Turning to `c1ccc2oc(CCCN3CCOC(Cn4cncn4)C3)nc2c1` (stereo not given), the cytotoxicity at 10 µM amounted to 1.52%.

Regarding `O=C(c1cn(Cc2ccccc2)c2ncccc12)N1CCCCC1`, the cytotoxicity at 10 µM turned out to be 1.2%.

As for `CCC1CN(C(=O)c2ccccc2C(C)=O)CCN1C(C)C` (stereo not given), the cytotoxicity at 10 µM came to 0.684%.

Turning to `Cc1nn(C)c2cnn(CC(=O)NCc3ccc(F)cc3)c12`, the cytotoxicity at 10 µM came to 8.27%.

In the case of `Cc1n[nH]c(C)c1NC(=O)CN1CCc2c(nc(C(C)C)n2C)C1`, the cytotoxicity at 10 µM is -5.68%.

Take `CC(C)NC(=O)N1CCC2(CC1)CC[C@@]1(C(=O)N(C)C)CN(C)C[C@@H]21`: the cytotoxicity at 10 µM is -108%.

For the compound `c1cncc(COC2COC3(CCN(c4cnccn4)CC3)C2)c1` (stereo not given), the cytotoxicity at 10 µM came to 1.89%.

On to `CC(=O)N[C@@H]1CN(C(=O)c2cc3sccc3[nH]2)C[C@H]1c1ccc(C)o1`, for which the cytotoxicity at 10 µM was determined as 8.98%.

On to `CC(c1cc(F)ccc1F)N1CCN(Cc2nccn2C)CC1` (stereo not given), for which the cytotoxicity at 10 µM is -15.6%.

As to `Cc1noc(C2CCCN(C(=O)c3cncc(Br)c3)C2)n1` (stereo not given), the cytotoxicity at 10 µM is -1.82%.

Turning to `CC(C)n1ccnc1Cn1ccc2ncccc2c1=O`, the cytotoxicity at 10 µM is -4.65%.

On to `O=S(=O)(C1CC1)N1CCO[C@H]2[C@H](OCC3CC3)CC[C@@H]21`, for which the cytotoxicity at 10 µM was determined as 5.61%.

`CCOCc1nc2c(c(N(C)Cc3snnc3C)n1)CCNCC2`: the cytotoxicity at 10 µM amounted to 10.7%.

As to `Cc1ccc(C(CNCc2c[nH]nc2C)N(C)C)cc1` (stereo not given), the cytotoxicity at 10 µM was found to be 8.42%.

On to `CCOc1ccc(C(=O)NCc2ccnc(N3CCN(C)CC3)c2)cn1`, for which the cytotoxicity at 10 µM came out at 0.935%.

Take `CCc1ccc(C(=O)Nc2ccc(CC3CC(=O)NC3=O)cc2)s1` (stereo not given): the cytotoxicity at 10 µM was -0.95%.

As for `Cc1ccc(-c2ccc(C(=O)NCCC(=O)N(C)C)c(F)c2)cc1`, the cytotoxicity at 10 µM is -0.0916%.

For `O=C(Cn1cccnc1=O)NCc1cccnc1OCC(F)(F)F`, the cytotoxicity at 10 µM is -11.9%.

As to `COCc1cc(N(C)Cc2c(C)nn(C)c2C)n2nccc2n1`, the cytotoxicity at 10 µM was found to be 2.45%.

Regarding `O=C(NC1(c2cccc(F)c2)CCOCC1)c1ccccn1`, the cytotoxicity at 10 µM is -12.3%.
